The results in this text go back to ChEMBL document CHEMBL1687750, “Nonclinical pharmacokinetics of oseltamivir and oseltamivir carboxylate in the central nervous system” (Antimicrob Agents Chemother, 2009).

Data set [1] has as its target ATP-dependent translocase ABCB1 (Homo sapiens, UniProt P08183). As to the kind of experiment: Inhibition of human MDR1-mediated digoxin permeability expressed in pig LLC-PK1 cells. It is filed as cell-based. The method in brief: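 P-gp-transfected LLC-PK1 monolayers were used, with labeled digoxin (10 nM) as substrate and unlabeled oseltamivir (0.1–10 mM) added to both donor and receiver sides. Transport was bidirectional at 37°C under 5% CO2, with the acceptor side sampled up to 3 h and counted by scintillation. Three inserts were used per condition, and IC50 was derived from inhibition of digoxin transport.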

Data set [2] can be described thus: Volume of distribution at steady state in Sprague-Dawley rat at 30 mg/kg, iv. It is filed as ADME, organism-based. Set-up: dose 30 mg/kg, route intravenous. The conditions noted are these: in vivo, read-out: Vdss. The method in brief: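 Nonfasted adult Sprague-Dawley rats received a single 30 mg/kg i.v. bolus in 0.9% NaCl (pH 4.0), injected slowly into the tail vein over 20–30 s. Plasma was sampled by cardiac puncture under isoflurane at 5 min and 0.25, 0.5, 1, 2, 4 and 8 h, with 4–5 rats per time point. Samples were assayed by LC-MS/MS. Vss was estimated by noncompartmental analysis of pooled composite data.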

Sequence of ATP-dependent translocase ABCB1 (P08183 whole entry): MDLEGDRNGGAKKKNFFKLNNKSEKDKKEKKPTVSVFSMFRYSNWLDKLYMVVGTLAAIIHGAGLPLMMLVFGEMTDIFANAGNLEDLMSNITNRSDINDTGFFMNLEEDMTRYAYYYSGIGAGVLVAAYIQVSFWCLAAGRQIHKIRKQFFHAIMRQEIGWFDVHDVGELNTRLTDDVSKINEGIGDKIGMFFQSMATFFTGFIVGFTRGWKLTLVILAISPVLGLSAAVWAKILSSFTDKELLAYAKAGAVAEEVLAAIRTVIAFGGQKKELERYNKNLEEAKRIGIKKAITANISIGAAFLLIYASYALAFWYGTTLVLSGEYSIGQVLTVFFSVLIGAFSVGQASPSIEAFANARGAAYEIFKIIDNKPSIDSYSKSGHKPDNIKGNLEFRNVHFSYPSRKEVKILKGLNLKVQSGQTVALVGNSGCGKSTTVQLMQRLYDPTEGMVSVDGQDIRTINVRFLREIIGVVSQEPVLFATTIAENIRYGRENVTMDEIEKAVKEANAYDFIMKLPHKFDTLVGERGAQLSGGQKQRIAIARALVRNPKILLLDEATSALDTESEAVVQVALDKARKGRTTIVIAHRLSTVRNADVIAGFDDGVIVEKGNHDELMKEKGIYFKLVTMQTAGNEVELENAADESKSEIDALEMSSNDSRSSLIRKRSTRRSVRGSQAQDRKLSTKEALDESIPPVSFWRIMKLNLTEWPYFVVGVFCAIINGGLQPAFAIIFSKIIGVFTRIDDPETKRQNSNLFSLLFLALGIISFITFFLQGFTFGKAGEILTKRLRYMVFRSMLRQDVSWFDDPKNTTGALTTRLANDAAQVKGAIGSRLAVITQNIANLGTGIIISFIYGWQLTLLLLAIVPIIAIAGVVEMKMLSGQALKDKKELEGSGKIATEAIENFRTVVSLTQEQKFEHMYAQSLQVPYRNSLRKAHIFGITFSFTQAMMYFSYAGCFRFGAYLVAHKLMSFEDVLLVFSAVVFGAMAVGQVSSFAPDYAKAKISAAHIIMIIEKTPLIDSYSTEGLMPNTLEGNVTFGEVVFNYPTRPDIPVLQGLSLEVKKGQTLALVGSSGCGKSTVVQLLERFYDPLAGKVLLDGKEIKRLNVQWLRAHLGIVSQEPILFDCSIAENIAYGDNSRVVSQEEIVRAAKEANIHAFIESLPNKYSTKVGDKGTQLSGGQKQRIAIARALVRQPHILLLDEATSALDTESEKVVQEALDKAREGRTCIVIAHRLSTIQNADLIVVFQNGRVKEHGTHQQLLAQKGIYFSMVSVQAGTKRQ

The IC50 is the concentration that gives 50% inhibition. High values mean weaker potency, low ones greater potency. `CCOC(=O)C1=C[C@@H](OC(CC)CC)[C@H](NC(C)=O)[C@@H](N)C1` [OSELTAMIVIR] showed an IC50 in data set [1] of 1300 µM. The Vd in data set [2] turned out to be 3 L/kg.
